The results in this text go back to ChEMBL document CHEMBL4837210 (Eur J Med Chem, 2021).

One test concerns Enterococcus faecium. In words: Antibacterial activity against vancomycin-susceptible Enterococcus faecium ATCC19434 assessed as bacterial growth inhibition incubated for 24 hrs by CLSI protocol based broth microdilution method. As to conditions: ATCC19434, 24 h. (In general: Broth dilution looks for growth in wells or tubes with falling amounts of substance.)
For test [1], the system named is Staphylococcus aureus. The test is described as follows: Bactericidal activity against […] Staphylococcus aureus ATCC 25923 assessed as log reduction in colony forming unit at 4 times MIC after 3 hrs by time kill assay. In kind it is functional. The procedure, abridged: (§1)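 Samples at 0, 3, 6, 9, 12 and 24 h were serially diluted in MH broth and plated on tryptic soy agar. CFU/mL from colony counts after 24 h at 37 °C.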

Another test concerns Bacillus subtilis. The test is described as follows: Ratio of MBC to MIC against penicillin-susceptible Bacillus subtilis ATCC 9372. It counts as functional. The procedure, abridged: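 Ratio of MBC to MIC, both measured by broth microdilution in MH broth (37 °C, 24 h); MBC was scored by subculturing clear wells onto tryptic soy agar for 24 h. Following CLSI, a ratio of 4 or less counts as bactericidal.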

The subject of test [2] is Staphylococcus epidermidis. The test is described as follows: Bactericidal activity against penicillin-resistant Staphylococcus epidermidis measured after 24 hrs by CLSI protocol based method. It counts as functional. An outline of the steps:
(§2)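 MBC after broth microdilution. After 24 h, aliquots from clear wells were plated on tryptic soy agar and incubated aerobically 24 h at 37 °C. MBC was the lowest concentration giving no colonies.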

In another test the test system is Pseudomonas aeruginosa. In words: Antibacterial activity against penicillin-susceptible Pseudomonas aeruginosa ATCC27853 assessed as bacterial growth inhibition incubated for 24 hrs by CLSI protocol based broth microdilution method. It counts as functional.
The test system of test [3] is Staphylococcus aureus. In words: Antibacterial activity against Staphylococcus aureus assessed as inhibition of bacterial growth measured by broth microdilution method. In kind it is functional. To be noted: time 24 hrs. An outline of the steps:
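Broth microdilution in Mueller Hinton broth. A 0.5 McFarland suspension was diluted tenfold, giving an inoculum of 1.5 × 10⁷ cfu/mL. This was added to 2-fold serial compound dilutions from […]. Plates were incubated aerobically at 37 °C for 24 h. MIC was the lowest concentration with no visible turbidity.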

The subject of test [4] is Enterococcus faecalis. In words: Antibacterial activity against vancomycin-resistant Enterococcus faecalis ATCC 51299 assessed as bacterial growth inhibition incubated for 24 hrs by CLSI protocol based broth microdilution method. It counts as functional.
Test [5] relates to Staphylococcus aureus. In words: Ratio of MBC to MIC against penicillin-resistant Staphylococcus aureus. In kind it is functional. An outline of the steps:
(§3)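 MBC/MIC ratio from the broth microdilution MIC (24 h, 37 °C, MH broth) and the MBC (clear wells subcultured on tryptic soy agar, 24 h). A ratio ≤4 is read as bactericidal per CLSI.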

The subject of test [6] is Staphylococcus aureus. In words: Antibacterial activity against penicillin-resistant Staphylococcus aureus assessed as inhibition of bacterial growth measured by broth microdilution method. It counts as functional. As to conditions: time 24 hrs. The procedure, abridged: (§4)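 Broth microdilution MIC. A 0.5 McFarland suspension was diluted 10-fold and added at 1.5 × 10⁷ cfu/mL to 2-fold dilutions (0.125–64) in Mueller Hinton broth. Incubated aerobically 24 h at 37 °C. MIC was the lowest concentration with no visible turbidity.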

Test [7] relates to Staphylococcus aureus. The test is described as follows: Ratio of MBC to MIC against erythromycin-susceptible Staphylococcus aureus ATCC 25923. It counts as functional. The procedure, abridged:
as §3

Test [8] relates to Staphylococcus aureus. In words: Bactericidal activity against penicillin-resistant Staphylococcus aureus measured after 24 hrs by CLSI protocol based method. It counts as functional. The procedure, abridged:
as §2

For test [9], the system named is Staphylococcus aureus. In words: Bactericidal activity against […] Staphylococcus aureus ATCC 25923 assessed as log reduction in colony forming unit at 2 times MIC after 24 hrs by time kill assay. In kind it is functional. An outline of the steps: as §1
For test [10], the system named is Staphylococcus aureus. In words: Bactericidal activity against erythromycin-susceptible Staphylococcus aureus ATCC 25923 measured after 24 hrs by CLSI protocol based method. It counts as functional. The procedure, abridged: as §2
Test [11] deals with Enterococcus faecalis. The test is described as follows: Antibacterial activity against vancomycin-susceptible Enterococcus faecalis ATCC 29212 assessed as bacterial growth inhibition incubated for 24 hrs by CLSI protocol based broth microdilution method. It counts as functional.
The test system of the next test is Bacillus pumilus. The test is described as follows: Ratio of MBC to MIC against penicillin-susceptible Bacillus pumilus CMCC 63202. It counts as functional. The procedure, abridged:
as §3

The subject of test [12] is Staphylococcus aureus. The test is described as follows: In vivo antibacterial activity against […] Staphylococcus aureus ATCC 25923 infected in Kunming mouse assessed as reduction in bacterial load at 1 mg/kg, administered 1 hr post bacterial infection and measured after 1 hr post compound treatment. It counts as functional, organism-based. The procedure, abridged: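 Kunming mice (~25 g, 6 per group) infected intravenously with 6 × 10⁷ CFU S. aureus ATCC25923 in 0.2 mL saline. About 1 h later, 1, 5 or 25 mg/kg was given intraperitoneally in 0.5 mL vehicle, with linezolid as reference. Orbital blood (100 µL) was taken before and 1 h after treatment, spread on MH agar and counted after 24 h.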

Test [13] relates to Staphylococcus aureus. In words: Antibacterial activity against methicillin-resistant Staphylococcus aureus ATCC 43300 assessed as inhibition of bacterial growth by broth microdilution method. In kind it is functional. As to conditions: time 24 hrs. The procedure, abridged:
as §4

Broadly, the MIC is the lowest concentration that inhibits growth of the organism. In general, MBC refers to the smallest concentration meeting the test's criterion for killing. Read a low MBC as greater bactericidal potency.

Molecules are shown by their SMILES. Activity calls are given as the source filed them. Some results are limits rather than exact numbers.

As to `C[n+]1c2ccccc2c(/C=C/c2ccc(C(C)(C)C)cc2)c2ccccc21.[I-]`, the MIC in the test on Enterococcus faecium was 4 µg/mL; in [2] it was 1 µg/mL; with Pseudomonas aeruginosa, above 64 µg/mL; in the test with Staphylococcus aureus [3], 0.5 µg/mL; with Enterococcus faecalis [4] it was 4 µg/mL; in the test with Staphylococcus aureus [6], 2 µg/mL. The MIC with Enterococcus faecalis [11] worked out at 2 µg/mL; with Staphylococcus aureus [13], 1 µg/mL. Moreover, the Activity stood at 2.2 CFU in the test on Staphylococcus aureus [1] and 2.43 CFU in the test on Staphylococcus aureus [9]. The Ratio stood at 2 in the test with Bacillus subtilis, 2 in the test on Staphylococcus aureus [5], 4 in the test with Staphylococcus aureus [7] and 4 with Bacillus pumilus. Moreover, the MBC worked out at 4 µg/mL in the test on Staphylococcus aureus [8] and 2 µg/mL against Staphylococcus aureus [10]. The outcome in the test with Staphylococcus aureus [12] was inactive.
